Reference: ChEMBL document CHEMBL3124863, “Structural modifications of neuroprotective anti-Parkinsonian (-)-N6-(2-(4-(biphenyl-4-yl)piperazin-1-yl)-ethyl)-N6-propyl-4,5,6,7-tetrahydrobenzo[d]thiazole-2,6-diamine (D-264): an effort toward the improvement of in vivo efficacy of the parent molecule” (J Med Chem, 2014)
pEC50, pKi: −log10 of the molar value. Activity calls are given as the source filed them. No cut-off for these calls is given here.

Tests used:
[1] = species: Rattus norvegicus; experiment: Selectivity ratio of Ki for rat dopamine D2L receptor to Ki for rat dopamine D3 receptor
How it was run: (§1)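 Inhibition of [3H]spiroperidol (16.2 Ci/mmol) binding to rat D2 or D3 receptors expressed in HEK-293 cells. Buffer contains 0.9% NaCl; "high [radioligand]" protocol. IC50 converted to Ki by Cheng–Prusoff. Means ± SEM of 3–6 experiments, each in triplicate.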

[2] = target: D(2) dopamine receptor (Rattus norvegicus, UniProt P61169); experiment: Displacement of [3H]spiroperidol from rat dopamine D2L receptor expressed in HEK293 cells; type: cell-based; how it was run: as §1
[3] = target: D(3) dopamine receptor (Rattus norvegicus, UniProt P19020); experiment: Displacement of [3H]spiroperidol from rat dopamine D3 receptor expressed in HEK293 cells; type: cell-based; how it was run: as §1
[4] = system: MN9D; experiment: Neuroprotective activity in mouse MN9D cells assessed as protection against MPP+-induced toxicity pretreated for 1 hr followed by MPP+-challenge measured after 24 hrs by MTT assay; type: functional, cell-based
How it was run: (§2)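 MN9D mouse dopaminergic hybridoma cells seeded at 1 × 10^4 per well on poly-L-lysine and equilibrated 40 h. Pretreated 1 h with compound (0.001–20 μM), then cotreated with 100 μM MPP+ for 24 h at 37 °C. Viability by MTT (0.5 mg/mL final, 3 h), formazan in DMSO/methanol, A570–A690. Means ± SD of three experiments in 4–6 replicates; ANOVA with Tukey's test.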

[5] = system: Rattus norvegicus; experiment: Antiparkinsonian activity in 6-OHDA-lesioned Sprague-Dawley rat assessed as stimulation of rotational activity measured as time required to reach peak effect at 9.28 mg/kg, ip; type: functional; conditions: route intraperitoneal
How it was run: (§3)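 Male Sprague–Dawley rats (290–320 g) with a left medial forebrain bundle 6-OHDA lesion, confirmed by apomorphine challenge. Drug given i.p. in water/saline; vehicle controls. Contralateral (clockwise) rotations counted in a rotometry harness chamber in 30-min bins over up to 12 h. Doses 5 or 10 μmol/kg. Mean ± SEM of 3–4 rats; ANOVA with Dunnett's test.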

[6] = system: Rattus norvegicus; experiment: Antiparkinsonian activity in 6-OHDA-lesioned Sprague-Dawley rat assessed as stimulation of rotational activity at 4.64 mg/kg, ip measured for 7 hrs; type: functional, organism-based; parameters: dose 4.64 mg/kg; how it was run: as §3
[7] = system: Rattus norvegicus; experiment: Antiparkinsonian activity in 6-OHDA-lesioned Sprague-Dawley rat assessed as stimulation of rotational activity at 9.28 mg/kg, ip measured for 10 hrs; type: functional, organism-based; parameters: dose 9.28 mg/kg; how it was run: as §3
[8] = system: Rattus norvegicus; experiment: Antiparkinsonian activity in 6-OHDA-lesioned ip dosed Sprague-Dawley rat assessed as stimulation of rotational activity measured up to 12 hrs; type: functional, organism-based; how it was run: as §3
[9] = system: Rattus norvegicus; experiment: Antiparkinsonian activity in Sprague-Dawley rat assessed as reversal of reserpine-induced akinesia at 5 umol/kg, ip administered in deionized water measured up to 400 mins; type: functional, organism-based
How it was run: (§4)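 Male Sprague–Dawley rats (220–225 g) given reserpine 5 mg/kg s.c. 18 h before test drug. After 1 h acclimatization, drug given at 5 μmol/kg (i.p., or s.c. for ropinirole). Horizontal activity counted by infrared beam breaks for 6 h in 30-min intervals, compared with reserpine controls. n = 4; ANOVA with Dunnett's test.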

[10] = system: Radical scavenging activity; experiment: Antioxidant activity assessed as inhibition of DPPH free radical scavenging activity; type: functional
How it was run: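 Compounds in methanol (20–250 μM solutions) mixed 1:1 with 200 μM methanolic DPPH. Shaken 25 min at 30 °C, absorbance read at 517 nm. Methanol-only wells used for background; ascorbic acid as standard. % scavenging = (control A − sample A)/control A × 100.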

[11] = species: Homo sapiens; experiment: Selectivity ratio of EC50 for human dopamine D2 receptor to EC50 for human dopamine D3 receptor
[12] = target: D(3) dopamine receptor (Homo sapiens, UniProt P35462); experiment: Agonist activity at human dopamine D3 receptor expressed in CHO cells assessed as stimulation of [35S]GTPgammaS binding; type: functional, cell-based
[13] = target: T1, D(2) dopamine receptor (Homo sapiens, UniProt P14416); experiment: Agonist activity at human dopamine D2 receptor expressed in CHO cells assessed as stimulation of [35S]GTPgammaS binding relative to dopamine; type: functional, cell-based
How it was run: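 [35S]GTPγS (1250 Ci/mmol) binding stimulated in CHO cells expressing human D2. EC50 is the concentration giving half-maximal stimulation. […] Means ± SEM of 3–6 experiments, each in triplicate.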

[14] = target: T1, D(2) dopamine receptor; experiment: Agonist activity at human dopamine D2 receptor expressed in CHO cells assessed as stimulation of [35S]GTPgammaS binding; type: functional, cell-based
How it was run: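 [35S]GTPγS (1250 Ci/mmol) binding stimulated in CHO cells expressing human D2. EC50 is the concentration giving half-maximal stimulation. Means ± SEM of 3–6 experiments, each in triplicate.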

[15] = system: Rattus norvegicus; experiment: Antiparkinsonian activity in 6-OHDA-lesioned Sprague-Dawley rat assessed as stimulation of rotational activity at 2.5 umol/kg measured for 5 hrs in presence of haloperidol; type: functional, organism-based
[16] = system: Rattus norvegicus; experiment: Antiparkinsonian activity in Sprague-Dawley rat assessed as reversal of reserpine-induced akinesia at 5 umol/kg, ip administered in 10% beta-hydroxy cyclodextrin solution measured up to 400 mins; type: functional, organism-based; how it was run: as §4
[17] = system: Rattus norvegicus; experiment: Antiparkinsonian activity in 6-OHDA-lesioned Sprague-Dawley rat assessed as stimulation of rotational activity at 10 umol/kg measured up to 12 hrs; type: functional, organism-based; how it was run: as §3
[18] = system: Rattus norvegicus; experiment: Antiparkinsonian activity in Sprague-Dawley rat assessed as reversal of reserpine-induced akinesia at 5 umol/kg, sc administered in deionized water measured up to 400 mins; type: functional, organism-based; how it was run: as §4
[19] = system: MN9D; experiment: Neuroprotective activity in mouse MN9D cells assessed as protection against MPP+-induced toxicity at 0.001 to 20 uM pretreated for 1 hr followed by MPP+-challenge measured after 24 hrs by MTT assay; type: functional, cell-based; how it was run: as §2
[20] = system: Rattus norvegicus; experiment: Antiparkinsonian activity in 6-OHDA-lesioned Sprague-Dawley rat assessed as stimulation of rotational activity measured as time required to reach peak effect at 6.56 mg/kg, ip; type: functional; conditions: route intraperitoneal; how it was run: as §3
[21] = system: Rattus norvegicus; experiment: Antiparkinsonian activity in 6-OHDA-lesioned Sprague-Dawley rat assessed as stimulation of rotational activity at 3.28 mg/kg, ip measured for 7 hrs; type: functional, organism-based; parameters: dose 3.28 mg/kg; how it was run: as §3
[22] = system: Rattus norvegicus; experiment: Antiparkinsonian activity in 6-OHDA-lesioned Sprague-Dawley rat assessed as stimulation of rotational activity at 6.56 mg/kg, ip measured for 10 hrs; type: functional, organism-based; parameters: dose 6.56 mg/kg; how it was run: as §3
[23] = target: T1, D(2) dopamine receptor; experiment: Agonist activity at human dopamine D2 receptor expressed in CHO cells assessed as stimulation of [35S]GTPgammaS binding
[24] = target: T1, D(2) dopamine receptor; experiment: Agonist activity at human dopamine D2 receptor expressed in CHO cells assessed as stimulation of [35S]GTPgammaS binding relative to dopamine

T1 sequence (P14416 whole entry): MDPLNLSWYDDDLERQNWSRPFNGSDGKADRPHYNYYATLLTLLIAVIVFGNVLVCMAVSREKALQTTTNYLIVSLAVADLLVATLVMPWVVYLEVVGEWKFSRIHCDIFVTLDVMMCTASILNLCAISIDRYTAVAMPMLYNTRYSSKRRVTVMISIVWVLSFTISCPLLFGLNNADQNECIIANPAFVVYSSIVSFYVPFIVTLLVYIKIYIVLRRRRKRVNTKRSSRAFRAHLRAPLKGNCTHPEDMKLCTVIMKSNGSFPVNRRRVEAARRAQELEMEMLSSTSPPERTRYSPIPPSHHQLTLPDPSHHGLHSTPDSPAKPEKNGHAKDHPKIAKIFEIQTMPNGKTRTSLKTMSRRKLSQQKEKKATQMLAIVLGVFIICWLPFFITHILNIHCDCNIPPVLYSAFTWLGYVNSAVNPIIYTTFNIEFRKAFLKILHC
Sequence of D(2) dopamine receptor (Rattus norvegicus, UniProt P61169) (P61169 whole entry): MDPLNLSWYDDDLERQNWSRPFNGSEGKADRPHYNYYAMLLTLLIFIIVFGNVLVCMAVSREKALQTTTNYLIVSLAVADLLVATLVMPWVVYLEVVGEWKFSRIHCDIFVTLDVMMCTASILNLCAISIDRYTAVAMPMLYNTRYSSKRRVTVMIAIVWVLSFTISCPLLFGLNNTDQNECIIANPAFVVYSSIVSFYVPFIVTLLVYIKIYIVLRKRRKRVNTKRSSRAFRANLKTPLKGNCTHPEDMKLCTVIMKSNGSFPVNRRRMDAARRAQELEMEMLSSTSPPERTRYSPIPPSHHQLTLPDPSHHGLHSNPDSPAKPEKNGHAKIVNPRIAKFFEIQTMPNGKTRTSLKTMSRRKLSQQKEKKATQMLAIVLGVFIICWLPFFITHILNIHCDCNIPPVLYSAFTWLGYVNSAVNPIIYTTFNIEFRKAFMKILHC
Sequence of D(3) dopamine receptor (Rattus norvegicus, UniProt P19020) (P19020 whole entry): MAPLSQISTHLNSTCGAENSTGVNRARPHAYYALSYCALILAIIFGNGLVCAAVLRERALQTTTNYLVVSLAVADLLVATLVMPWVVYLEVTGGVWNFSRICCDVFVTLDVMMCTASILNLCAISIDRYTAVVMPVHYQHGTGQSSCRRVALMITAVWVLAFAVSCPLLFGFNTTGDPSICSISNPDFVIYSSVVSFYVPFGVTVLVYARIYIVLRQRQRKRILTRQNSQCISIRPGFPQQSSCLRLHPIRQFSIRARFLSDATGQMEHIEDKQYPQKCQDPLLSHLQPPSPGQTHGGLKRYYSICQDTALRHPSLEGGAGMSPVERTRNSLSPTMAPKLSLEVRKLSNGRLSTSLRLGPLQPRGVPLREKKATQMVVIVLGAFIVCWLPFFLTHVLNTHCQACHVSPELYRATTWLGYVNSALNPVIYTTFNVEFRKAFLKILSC
Sequence of D(3) dopamine receptor (Homo sapiens, UniProt P35462) (P35462 whole entry): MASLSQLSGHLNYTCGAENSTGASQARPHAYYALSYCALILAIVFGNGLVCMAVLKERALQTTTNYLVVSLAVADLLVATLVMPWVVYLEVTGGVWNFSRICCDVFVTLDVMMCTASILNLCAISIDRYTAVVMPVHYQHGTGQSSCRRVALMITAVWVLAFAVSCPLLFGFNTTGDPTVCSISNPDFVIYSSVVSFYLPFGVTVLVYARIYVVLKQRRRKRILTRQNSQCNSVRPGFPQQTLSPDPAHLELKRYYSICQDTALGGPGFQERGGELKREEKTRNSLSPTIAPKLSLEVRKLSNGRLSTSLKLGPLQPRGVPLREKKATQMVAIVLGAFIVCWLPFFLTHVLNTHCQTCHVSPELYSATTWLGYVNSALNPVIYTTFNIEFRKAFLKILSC

Ratio Ki [1] | pKi [2] | pKi [3] | Structure (SMILES) | inhibition [10] | further results
196 | 6.64 | 8.93 | CCCN(CCN1CCN(c2ccc(-c3ccc(O)cc3)cc2)CC1)C1CCc2nc(N)sc2C1 (racemic) |  | 
30 | 7.15 | 8.63 | CCCN(CCN1CCN(c2ccc(-c3ccccc3)cc2O)CC1)C1CCc2nc(N)sc2C1 (racemic) |  | 
213 | 6.43 | 8.76 | CCCN(CCN1CCN(c2ccc(-c3cccc(O)c3)cc2)CC1)[C@H]1CCc2nc(N)sc2C1 | Dose-dependent effect | Activity [4]: Dose-dependent effect; Time [5]: 7.5 h; Activity [6]: Active; Activity [7]: Active; Activity [8]: Dose-dependent effect; Activity [9]: Active; Ratio EC50 [11]: 159; pEC50 [12]: 10.00; Emax [13]: 116%; pEC50 [14]: 7.80
196 | 4.88 | 7.17 | CCCN(CCN1CCN(c2ccc(-c3cccc(O)c3)cc2)CC1)C1CCc2nc(N)ncc2C1 (racemic) |  | 
 |  |  | CCCN(CCN1CCN(c2ccc(-c3ccccc3)cc2)CC1)[C@H]1CCc2nc(N)sc2C1 | Dose-dependent effect | Activity [4]: Dose-dependent effect; Activity [15]: inactive; Activity [16]: Active; Activity [9]: inactive
201 | 6.13 | 8.44 | CCCN(CCN1CCN(c2ccc(-c3ccccc3)cc2)CC1)C1CCc2nc(N)ncc2C1 (racemic) |  | 
 |  |  | O=C1O[C@H]([C@@H](O)CO)C(O)=C1O | Dose-dependent effect | 
174 | 5.78 | 8.02 | CCCN(CCN1CCN(C(=O)c2ccc(-c3ccccc3)cc2)CC1)C1CCc2nc(N)sc2C1 (racemic) |  | 
115 | 6.68 | 8.74 | CCCN(CCN1CCN(c2ccc(-c3ccccc3O)cc2)CC1)C1CCc2nc(N)sc2C1 (racemic) |  | 
 |  |  | CCCN(CCC)CCc1cccc2c1CC(=O)N2 | Dose-dependent effect | Activity [17]: Active; Activity [18]: Active
151 | 6.67 | 8.85 | CCCN(CCN1CCN(c2ccc(-c3ccc(OC)cc3)cc2)CC1)C1CCc2nc(N)sc2C1 (racemic) |  | 
36 | 7.56 | 9.11 | CCCN(CCN1CCN(c2ccc(-c3cccc(O)c3)cc2)CC1)[C@H]1CCc2c(O)cccc2C1 | Dose-dependent effect | 
60 | 6.25 | 8.03 | CCCN(CCCCN1CCN(c2ccc(-c3cccc(O)c3)cc2)CC1)C1CCc2nc(N)sc2C1 (racemic) |  | 
220 | 6.33 | 8.68 | CCCN(CCN1CCN(c2ccc(-c3cccc(OC)c3)cc2)CC1)C1CCc2nc(N)sc2C1 (racemic) |  | 
76 | 5.82 | 7.71 | CCCN(CCN1CCN(c2ccc(-c3cccc(O)c3)cc2)CC1)[C@@H]1CCc2nc(N)sc2C1 |  | 
289 | 6.46 | 8.92 | CCCN(CCN1CCN(c2ccc(-c3cccc(O)c3)cc2)CC1)C1CCc2nc(N)sc2C1 (racemic) |  | 
147 | 6.46 | 8.63 | CCCN(CCN1CCN(c2ccc(-c3cccc(OC)c3)cc2)CC1)[C@H]1CCc2nc(N)sc2C1 | Dose-dependent effect | Activity [19]: inactive; Time [20]: 7.5 h; Activity [21]: Active; Activity [22]: Active; Activity [8]: Dose-dependent effect; Activity [9]: Active; Ratio EC50 [11]: 10.8; pEC50 [12]: 8.47; pEC50 [23]: 7.43; Emax [24]: 105%
78 | 6.56 | 8.45 | CCCN(CCN1CCN(c2ccc(-c3ccccc3OC)cc2)CC1)C1CCc2nc(N)sc2C1 (racemic) |  | 
